Measurements from ChEMBL document CHEMBL4732136, “Synthesis, Tumor Specificity, and Photosensitizing Efficacy of Erlotinib-Conjugated Chlorins and Bacteriochlorins: Identification of a Highly Effective Candidate for Photodynamic Therapy of Cancer” (J Med Chem, 2021).

How the values were obtained:
UMUC3 = test: Photosensitizing activity in human UMUC3 cells assessed as reduction in cell viability pretreated with compound for 24 hrs followed by light irradiation at 1 J/cm2 and measured after 48 hrs by MTT assay; assay type: functional, cell-based; settings: UMUC3, light or radiation study
Outline: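 Cells plated 0.01x10⁶ to 0.05x10⁶ cells/ml and allowed to adhere 24 h before photosensitizer was added, top dose 1600 nM with 2-fold serial dilutions. Plates received no light (0 J/cm²) or 1 J/cm² at 565 mW, 15 cm spot. After 48 h, MTT added for 3 h, formazan solubilized in DMSO and read at 570 nm; IC₅₀ fitted from dose-response.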

FaDu = test: Photosensitizing activity in human FaDu cells assessed as reduction in cell viability pretreated with compound for 24 hrs followed by light irradiation at 1 J/cm2 and measured after 48 hrs by MTT assay; assay type: functional, cell-based; settings: light or radiation study
Outline: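 Cells seeded at 0.01–0.05 x 10⁶ cells/ml; PS added 24 h after plating, top dose 1600 nM with 2-fold serial dilutions. Plates given 0 or 1 J/cm² light. MTT added 48 h later, formazan dissolved in DMSO, absorbance at 570 nm; IC50 from curve fitting.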

[1] = Drug uptake in skin of SCID mouse xenografted with human UMUC3 cells at 0.47 micromol/kg, iv pretreated with compound followed by light irradiation at a dose of 135 J/cm2 and 75 mW/cm2 measured after 2 to 24 hrs by IVIS analysis; assay type: ADME, organism-based, Skin of body; settings: in vivo, time 2-24 hrs, dose 0.47 µmol/kg
Outline: (§1)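 Female SCID mice with UMUC3 flank/shoulder tumors, 3 per group. PS in 1% Tween80/5% dextrose given iv at 0.47, 0.25 or 0.125 μmol/kg. Whole-body fluorescence imaging by IVIS at several times after injection; average radiant efficiency measured in tumor, liver and skin.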

[2] = Drug uptake in liver of SCID mouse xenografted with human UMUC3 cells at 0.47 micromol/kg, iv pretreated with compound followed by light irradiation at a dose of 135 J/cm2 and 75 mW/cm2 measured after 2 to 24 hrs by IVIS analysis; assay type: ADME, organism-based; settings: in vivo, time 2-24 hrs, dose 0.47 µmol/kg; outline: as §1
[3] = Drug uptake in human FaDu clone 49 cells assessed as increase in drug retention at 1.6 uM in RPMI medium with 10% FBS followed by 48 hrs chase period by inverted fluorescence microscopic analysis
[4] = Drug uptake in human CFSE-stained HN-121 cells assessed as increase in drug retention at 1.6 uM in medium with 10% FBS followed by 48 hrs chase period by inverted fluorescence microscopic analysis; assay type: ADME, cell-based; settings: hn-121, 48 h
[5] = Drug uptake in tumor of SCID mouse xenografted with human UMUC3 cells at 0.47 micromol/kg, iv pretreated with compound followed by light irradiation at a dose of 135 J/cm2 and 75 mW/cm2 measured after 2 to 24 hrs by IVIS analysis; assay type: ADME, organism-based, Neoplasm; settings: in vivo, time 2-24 hrs, dose 0.47 µmol/kg; outline: as §1
[6] = Drug uptake in human HNT1 cells at 3.2 uM incubated for 30 mins in DMEM media with 10% FBS followed by […] in compound-free medium by inverted fluorescence microscopic analysis; assay type: ADME, cell-based; settings: hnt1, 0.5 h, in the assay text read “in serum-free medium” for “in DMEM media with 10% FBS”
Outline: (§2)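 Confluent HNT1 cultures (passage 116) given 3.2 μM PS for 30 min in serum-free medium, then 5 h in serum-containing medium with PS, then 15 h chase in serum medium without PS. Fluorescence recorded at 100X with varied camera exposures and quantified digitally; pixel signal normalized to time and cell number.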

[7] = Drug uptake in human HNT1 cells at 3.2 uM incubated for 30 mins in serum free medium followed by […] in compound-free medium by inverted fluorescence microscopic analysis; assay type: ADME, cell-based; settings: hnt1, 0.5 h; outline: as §2
[8] = Drug uptake in human HN-143 cells assessed as increase in drug retention retention at 3 uM in medium with 10% FBS incubated for 5 hrs followed by 40 hrs chase period by inverted fluorescence microscopic analysis; assay type: ADME, cell-based; settings: hn-143, 5 h
Outline: (§3)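 Five-day co-cultures of HN-143 tumor epithelial cells and HN-166 tumor fibroblasts, both primary head & neck tumor cultures grown on collagen-1 under selective media. PS in 10% FBS medium for 5 h, then 40 h chase without PS. Phase-contrast and fluorescence images taken at 100X with 500 ms exposure; signal normalized to recording time and cell number.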

[9] = Drug uptake in human HN-166 cells assessed as increase in drug retention retention at 3 uM in medium with 10% FBS incubated for 5 hrs followed by 40 hrs chase period by inverted fluorescence microscopic analysis; assay type: ADME, cell-based; settings: hn-166, 5 h; outline: as §3

C=Cc1c(C)c2cc3nc(c(CC(=O)OC)c4[nH]c(cc5nc(cc1[nH]2)C(C)=C5CC)c(C)c4C(=O)NCc1cccc(C#Cc2cccc(Nc4ncnc5cc(OCCOC)c(OCCOC)cc45)c2)c1)[C@@H](CCC(=O)OC)[C@@H]3C
IC50 (UMUC3): 39.6 nM
IC50 (FaDu): 33.4 nM

C=Cc1c(C)c2cc3nc(c(CC(=O)NCc4cccc(C#Cc5cccc(Nc6ncnc7cc(OCCOC)c(OCCOC)cc67)c5)c4)c4[nH]c(cc5nc(cc1[nH]2)C(C)=C5CC)c(C)c4C(=O)OC)[C@@H](CCC(=O)OC)[C@@H]3C
IC50 (UMUC3): 45 nM
IC50 (FaDu): 166 nM

CCC1=C(C)c2cc3[nH]c(cc4nc(c5c6[nH]c(cc1n2)c(C)c6C(=O)C5)[C@@H](CCC(=O)OC)[C@@H]4C)c(C)c3COCc1cccc(C#Cc2cccc(Nc3ncnc4cc(OCCOC)c(OCCOC)cc34)c2)c1
IC50 (UMUC3): 76.3 nM
Drug uptake [1]: Active
Drug uptake [2]: Active
Drug uptake [3]: Not Active
Drug uptake [4]: Not Active
IC50 (FaDu): 23.3 nM
Drug uptake [5]: Not Active

CCC1=C(C)c2cc3[nH]c(cc4nc(c5c6[nH]c(cc1n2)c(C)c6C(=O)C5)[C@@H](CCC(=O)O)[C@@H]4C)c(C)c3C(C)OCc1cccc(C#Cc2cccc(Nc3ncnc4cc(OCCOC)c(OCCOC)cc34)c2)c1 (some centres undefined)
IC50 (UMUC3): 54.8 nM
Drug uptake [6]: Active
Drug uptake [7]: Active
IC50 (FaDu): 31.8 nM
Drug uptake [5]: Not Active

CCCCCCOC(C)c1c(C)c2cc3nc(c4c5[nH]c(cc6nc(cc1[nH]2)C(C)=C6CC)c(C)c5C(=O)C4)[C@@H](CCC(=O)NCc1cccc(I)c1)[C@@H]3C (some centres undefined)
IC50 (UMUC3): 187 nM
IC50 (FaDu): 520 nM

CCCCCCOC(C)c1c(C)c2cc3nc(c(CC(=O)OC)c4[nH]c(cc5nc(cc1[nH]2)C(C)=C5CC)c(C)c4C(=O)NCCCOCCOCCOCCCNC(=O)Cc1cccc(C#Cc2cccc(Nc4ncnc5cc(OCCOC)c(OCCOC)cc45)c2)c1)[C@@H](CCC(=O)OC)[C@@H]3C (some centres undefined)
IC50 (UMUC3): 7.5 nM
Drug uptake [8]: Active
Drug uptake [9]: Active
Drug uptake [3]: Active
Drug uptake [4]: Active
IC50 (FaDu): 21.4 nM

CCC1=C(C)c2cc3[nH]c(c(C)c3CC)c(-c3ccc(C(=O)NCc4ccc(I)cc4)cc3)c3nc(c4c5[nH]c(cc1n2)c(C)c5C(=O)C4)[C@@H](CCC(=O)OC)[C@@H]3C
IC50 (UMUC3): 196 nM
Drug uptake [3]: Not Active
Drug uptake [4]: Not Active
IC50 (FaDu): 1250 nM

C=Cc1c(C)c2cc3nc(c(CC(=O)OC)c4[nH]c(cc5nc(cc1[nH]2)C(C)=C5CC)c(C)c4C(=O)NCc1cccc(I)c1)[C@@H](CCC(=O)OC)[C@@H]3C
IC50 (UMUC3): 28.2 nM
IC50 (FaDu): 13.8 nM

CCCCCCOC(C)c1c(C)c2cc3nc(c4c5[nH]c(cc6nc(cc1[nH]2)C(C)=C6CC)c(C)c5C(=O)C4)[C@@H](CCC(=O)NCc1cccc(C#Cc2cccc(Nc4ncnc5cc(OCCOC)c(OCCOC)cc45)c2)c1)[C@@H]3C (some centres undefined)
IC50 (UMUC3): 43.4 nM
Drug uptake [8]: Active
Drug uptake [9]: Active
Drug uptake [3]: Active
Drug uptake [4]: Active

CCC1c2cc3[nH]c4c(c5nc(cc6[nH]c(cc(n2)C1C)c(C(C)OCc1cccc(C#Cc2cccc(Nc7ncnc8cc(OCCOC)c(OCCOC)cc78)c2)c1)c6C)[C@@H](C)[C@@H]5CCC(=O)OC)CC(=O)c4c3C (some centres undefined)
IC50 (UMUC3): 16.8 nM
Drug uptake [3]: Not Active
Drug uptake [4]: Not Active

C=Cc1c(C)c2cc3nc(c(CC(=O)OC)c4[nH]c(cc5nc(cc1[nH]2)C(C)=C5CC)c(C)c4C(=O)NCCNC(=O)COCC(=O)NCCCOCCOCCOCCCNC(=O)Cc1cccc(I)c1)[C@@H](CCC(=O)OC)[C@@H]3C
IC50 (UMUC3): 26.4 nM
Drug uptake [3]: Not Active
Drug uptake [4]: Not Active
IC50 (FaDu): 19.2 nM

C=Cc1c(C)/c2[nH]/c1=C\C1=NC(=C\C3=C(C)C4C(=O)N(Cc5cccc(C#Cc6cccc(Nc7ncnc8cc(OCCOC)c(OCCOC)cc78)c6)c5)C(=O)/C(=C5N=C(\C=2)[C@@H](C)[C@@H]/5CCC(=O)OC)C4N3)/C(CC)=C1C (some centres undefined)
Drug uptake [3]: Not Active
Drug uptake [4]: Not Active

CCC1=C(C)c2cc3[nH]c(c(C)c3CC)c(-c3ccc(C(=O)NCc4ccc(C#Cc5cccc(Nc6ncnc7cc(OCCOC)c(OCCOC)cc67)c5)cc4)cc3)c3nc(c4c5[nH]c(cc1n2)c(C)c5C(=O)C4)[C@@H](CCC(=O)OC)[C@@H]3C
Drug uptake [3]: Not Active
Drug uptake [4]: Not Active
IC50 (FaDu): > 10000 nM

CCC1=C(C)c2cc3[nH]c(cc4nc(c5c6[nH]c(cc1n2)c(C)c6C(=O)C5)[C@@H](CCC(=O)O)[C@@H]4C)c(C)c3C(C)OCc1ccc(C#Cc2cccc(Nc3ncnc4cc(OCCOC)c(OCCOC)cc34)c2)cc1 (some centres undefined)
IC50 (UMUC3): 34.4 nM
Drug uptake [3]: Active
Drug uptake [4]: Active
IC50 (FaDu): 59.6 nM

C=Cc1c(C)c2cc3nc(c(CC(=O)OC)c4[nH]c(cc5nc(cc1[nH]2)C(C)=C5CC)c(C)c4C(=O)NCCNC(=O)COCC(=O)NCCCOCCOCCOCCCNC(=O)Cc1cccc(C#Cc2cccc(Nc4ncnc5cc(OCCOC)c(OCCOC)cc45)c2)c1)[C@@H](CCC(=O)OC)[C@@H]3C
IC50 (UMUC3): 59.2 nM
Drug uptake [3]: Not Active
Drug uptake [4]: Not Active
IC50 (FaDu): 88.6 nM

CCCCCCOC(C)c1c(C)c2cc3nc(c(CC(=O)OC)c4[nH]c(cc5nc(cc1[nH]2)C(C)=C5CC)c(C)c4C(=O)NCCCOCCOCCOCCCNC(=O)Cc1cccc(I)c1)[C@@H](CCC(=O)OC)[C@@H]3C (some centres undefined)
IC50 (UMUC3): 6.8 nM
IC50 (FaDu): 15.4 nM

CCCCCCOC(C)c1c(C)c2cc3nc(c4c5[nH]c(cc6nc(cc1[nH]2)C(C)=C6CC)c(C)c5C(=O)C4)[C@@H](CCC(=O)NC(CCC(=O)NCc1cccc(C#Cc2cccc(Nc4ncnc5cc(OCCOC)c(OCCOC)cc45)c2)c1)(CCC(=O)NCc1cccc(C#Cc2cccc(Nc4ncnc5cc(OCCOC)c(OCCOC)cc45)c2)c1)CCC(=O)NCc1cccc(C#Cc2cccc(Nc4ncnc5cc(OCCOC)c(OCCOC)cc45)c2)c1)[C@@H]3C (some centres undefined)
Drug uptake [3]: Not Active
Drug uptake [4]: Not Active

CCCCCCOC(C)c1c(C)c2cc3nc(c(CC(=O)OC)c4[nH]c(cc5nc(cc1[nH]2)C(C)=C5CC)c(C)c4C(=O)NCc1cccc(C#Cc2cccc(Nc4ncnc5cc(OCCOC)c(OCCOC)cc45)c2)c1)[C@@H](CCC(=O)OC)[C@@H]3C (some centres undefined)
IC50 (UMUC3): 3.5 nM
Drug uptake [8]: Active
Drug uptake [9]: Active
Drug uptake [3]: Not Active
Drug uptake [4]: Not Active

CCCCCCOC(C)c1c(C)c2cc3nc(c(CC(=O)OC)c4[nH]c(cc5nc(cc1[nH]2)C(C)=C5CC)c(C)c4C(=O)NCc1cccc(I)c1)[C@@H](CCC(=O)OC)[C@@H]3C (some centres undefined)
Drug uptake [3]: Not Active
Drug uptake [4]: Not Active

CCC1c2cc3[nH]c4c(c5nc(cc6[nH]c(cc(n2)C1C)c(C(C)OCc1cccc(C#Cc2cccc(Nc7ncnc8cc(OCCOC)c(OCCOC)cc78)c2)c1)c6C)[C@@H](C)[C@@H]5CCC(=O)O)CC(=O)c4c3C (some centres undefined)
IC50 (UMUC3): 8.9 nM
Drug uptake [3]: Not Active
Drug uptake [4]: Not Active
